The source made the active and inactive calls. No cut-off for these calls is given here.
Legend:
[1] = target: Adenosine A2 receptor (Homo sapiens) (UniProt P29275+P29274); assay: Displacement of [3H]ZM 241385 from human adenosine A2 receptor expressed in CHO cells at 10 uM; format: cell-based
Method in brief: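 Competition for [3H]ZM 241385 at CHO hA2A membranes (100 µg protein), 60 min at 4 °C, Tris-HCl with MgCl2, pH 7.4. Nonspecific binding defined with 1 µM ZM241385. Compound tested at 10 µM; percent displacement reported, n = 3.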

[2] = target: T1, Adenosine receptor A1 (Homo sapiens) (UniProt P30542); assay: Displacement of [3H]DPCPX from human adenosine A1 receptor expressed in CHO cells at 10 uM; format: cell-based
T1 sequence (whole entry): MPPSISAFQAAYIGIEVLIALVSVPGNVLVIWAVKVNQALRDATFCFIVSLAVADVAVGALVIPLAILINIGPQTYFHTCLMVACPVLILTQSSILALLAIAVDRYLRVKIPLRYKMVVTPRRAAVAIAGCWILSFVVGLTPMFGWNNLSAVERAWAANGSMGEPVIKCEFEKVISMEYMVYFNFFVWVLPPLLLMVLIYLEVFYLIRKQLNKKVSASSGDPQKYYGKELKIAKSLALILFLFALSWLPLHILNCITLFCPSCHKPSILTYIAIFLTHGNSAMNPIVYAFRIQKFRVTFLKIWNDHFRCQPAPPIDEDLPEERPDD
Method in brief: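 Competition for 1 nM [3H]DPCPX at CHO hA1 membranes (100 µg protein), 150 min at 25 °C, Tris-HCl pH 7.4. Nonspecific binding defined with 1 µM DPCPX. Compound tested at 10 µM; percent displacement reported, n = 3.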

[3] = target: T1, Adenosine receptor A1 (Homo sapiens); assay: Activity at human recombinant adenosine A1 receptor expressed in CHO cells assessed as inhibition of forskolin-stimulated cAMP accumulation in presence of CPA at 10 uM relative to control; format: functional, cell-based; design: scale not given: the % may be the effect or the level left
Method in brief: (§1)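 CHO cells stably expressing human A1 receptor (about 5 pmol/mg protein), grown 48–72 h in Ham's F12 with FBS and G-418. Cells were washed in HBSS for 6 min at 37 °C, then incubated 6 min at 37 °C in HBSS with adenosine deaminase (0.5 U/ml), 20 µM rolipram, 1 µM forskolin and 0.03 nM CPA, plus compound at 0.01–10 µM. Stopped with 50 mM HCl; cAMP read by acetylation radioimmunoassay. Quadruplicates; averaged over six experiments.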

[4] = target: T2, Adenosine receptor A3 (Homo sapiens) (UniProt P0DMS8); assay: Displacement of [3H]MRE-3008F20 from human adenosine A3 receptor expressed in CHO cells at 10 uM; format: cell-based
T2 sequence (whole entry): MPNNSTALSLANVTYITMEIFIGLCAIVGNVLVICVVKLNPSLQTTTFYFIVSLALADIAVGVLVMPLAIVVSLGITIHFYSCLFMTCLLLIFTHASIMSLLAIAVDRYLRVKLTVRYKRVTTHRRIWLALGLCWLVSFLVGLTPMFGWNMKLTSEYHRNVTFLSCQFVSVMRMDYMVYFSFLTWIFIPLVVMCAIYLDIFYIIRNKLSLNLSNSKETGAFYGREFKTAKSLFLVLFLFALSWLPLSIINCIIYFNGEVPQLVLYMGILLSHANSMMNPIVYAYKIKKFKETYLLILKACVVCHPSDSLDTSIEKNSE
Method in brief: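 Competition for [3H]MRE-3008F20 at CHO hA3 membranes (100 µg protein), 150 min at 4 °C, Tris-HCl with MgCl2 and 1 mM EDTA, pH 7.4. Compound tested at 10 µM; percent displacement reported, n = 3.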

[5] = target: T1, Adenosine receptor A1 (Homo sapiens); assay: Activity at human recombinant adenosine A1 receptor expressed in CHO cells assessed as inhibition of forskolin-stimulated cAMP accumulation in presence of CPA at 0.1 uM relative to control; format: functional, cell-based; design: scale not given: the % may be the effect or the level left; method in brief: as §1
[6] = target: T1, Adenosine receptor A1 (Homo sapiens); assay: Activity at human recombinant adenosine A1 receptor expressed in CHO cells assessed as inhibition of forskolin-stimulated cAMP accumulation in presence of CPA at 0.01 uM relative to control; format: functional, cell-based; design: scale not given: the % may be the effect or the level left; method in brief: as §1
[7] = target: T1, Adenosine receptor A1 (Homo sapiens); assay: Activity at human recombinant adenosine A1 receptor expressed in CHO cells assessed as inhibition of forskolin-stimulated cAMP accumulation in presence of CPA at 1 uM relative to control; format: functional, cell-based; design: scale not given: the % may be the effect or the level left; method in brief: as §1
[8] = target: T1, Adenosine receptor A1 (Homo sapiens); assay: Activity at human recombinant adenosine A1 receptor expressed in CHO cells assessed as inhibition of forskolin-stimulated cAMP accumulation in the presence of CPA relative to control; format: functional, cell-based; design: scale not given: the % may be the effect or the level left; method in brief: as §1
[9] = target: T1, Adenosine receptor A1 (Homo sapiens); assay: Activity at human recombinant adenosine A1 receptor expressed in CHO cells assessed as inhibition of forskolin-stimulated cAMP accumulation in the presence of CPA at 10 uM; format: functional, cell-based; design: scale not given: the % may be the effect or the level left; method in brief: as §1

| SMILES | inhibition [1] | inhibition [2] | Activity [3] | inhibition [4] | Activity [5] | Activity [6] | Activity [7] | Activity [8] | Activity [9] |
| --- | --- | --- | --- | --- | --- | --- | --- | --- | --- |
| Nc1sc2cnccc2c1C(=O)c1ccc(Cl)cc1 | 0% | 50% | 114% | 0% | 102% | 104% | 96% | – | – |
| COc1ccc(C(=O)c2c(N)sc3cnccc23)cc1 | 0% | 0% | 94% | 0% | 97% | 95% | 90% | – | – |
| Cc1ccc(C(=O)c2c(N)sc3cnccc23)cc1 | 0% | 45% | 121% | 0% | 107% | 102% | 107% | – | – |
| Nc1sc2cnccc2c1C(=O)c1ccccc1 | 0% | 0% | 100% | 0% | 89% | 91% | 90% | – | – |
| Cc1sc(N)c(C(=O)c2cccc(C(F)(F)F)c2)c1C | 0% | 0% | 52% | – | 93% | 97% | 81% | 48% | – |
| Nc1sc2cnccc2c1C(=O)c1ccc(Cl)c(Cl)c1 | 0% | 0% | 105% | 0% | 108% | 113% | 103% | – | – |
| Nc1sc2cnccc2c1C(=O)c1cccc2ccccc12 | 0% | 0% | 66% | 0% | 112% | 113% | 107% | – | Active |
| Nc1sc2cnccc2c1C(=O)c1cccc(C(F)(F)F)c1 | 0% | 0% | 63% | 0% | 95% | 101% | 82% | – | 37% |
| Nc1sc2cnccc2c1C(=O)c1ccccc1Cl | 0% | 0% | 111% | 0% | 98% | 103% | 97% | – | – |
| Nc1sc2cnccc2c1C(=O)c1cccs1 | 0% | 35% | 98% | 0% | 104% | 111% | 107% | – | – |
| Nc1sc2cnccc2c1C(=O)c1ccc(Br)cc1 | 0% | 0% | 104% | 0% | 89% | 97% | 84% | – | – |

Reference: ChEMBL document CHEMBL1139691, “Microwave-assisted synthesis of thieno[2,3-c]pyridine derivatives as a new series of allosteric enhancers at the adenosine A(1) receptor” (Bioorg Med Chem Lett, 2006)
